# Laboratory results from PMC9033422 (RSC Advances, 2021).
# Key:
# [1] = tested on: human benign liver cell lines LO2; test: MTT cytotoxicity, LO2 cells, 24 h; type: cell-based; conditions: L02, 24 h, read-out: IC50 (μM)/24 h LO2
# Outline: (§1)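 Cells (1 × 10^4 per well, triplicate) were pre-cultured 24 h at 37 °C, then exposed 24 h at 37 °C to test compound at 10, 25, 50, 100 and 200 μg mL−1, with drug-free and DMSO solvent controls. MTT (2 mg mL−1 stock in PBS) was added for 4 h and formazan dissolved in DMSO. A568 was read; inhibition % = (A control − A dosed)/A control × 100.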
# [2] = tested on: human liver cancer cell lines SMMC-7721; test: MTT cytotoxicity, SMMC-7721 cells, 24 h; type: cell-based; conditions: SMMC-7721, 24 h, read-out: IC50 (μM)/24 h SMMC-7721
# Outline: as §1
# [3] = tested on: human benign breast cell lines MCF-10A; test: MTT cytotoxicity of 12a, MCF-10A cells, 48 h; type: cell-based; conditions: read-out: IC50 (μM)/48 h MCF-10A
# Outline: (§2)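 Seeding was 1 × 10^4 cells per well in triplicate, with 24 h pre-culture at 37 °C. No iron supplement was used. Test compound at 0.01, 0.1, 1, 10 and 25 μg mL−1 was given for 48 h at 37 °C, with drug-free and DMSO solvent controls. MTT (2 mg mL−1 stock in PBS) was added for 4 h, centrifuged, formazan dissolved in DMSO, and absorbance read at 568 nm.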
# [4] = tested on: human benign prostate cell lines RWPE-1; test: MTT cytotoxicity of 12a, RWPE-1 cells, 48 h; type: cell-based; conditions: RWPE-1, 48 h, read-out: IC50 (μM)/48 h RWPE-1
# Outline: as §2
# MHCC97H cell lines = test: Annexin V-FITC/PI flow cytometry apoptosis assay; type: cell-based, human; conditions: 48 h
# Outline: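 MHCC97H cells were seeded in triplicate and pre-cultured 24 h at 37 °C. Medium was replaced with test compound at 0.01, 1 or 25 μg mL−1, alongside drug-free and DMSO solvent controls, for 48 h at 37 °C. Cells were detached with 0.25% trypsin without EDTA, stained with Annexin V-FITC/PI for 5–15 min at room temperature in the dark, and analysed by flow cytometry. Quadrants: live, early apoptotic, late apoptotic, necrotic.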
# [5] = tested on: human liver cancer cell lines SMMC-7721; test: MTT cytotoxicity of 12a in Fe2+ environment, SMMC-7721 cells, 48 h; type: cell-based; conditions: SMMC-7721, 48 h, read-out: IC50 (μM)/48 h SMMC-7721 with Fe2+
# Outline: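 Cells at 1 × 10^4 per well, in triplicate, grew 12 h at 37 °C, then 12 h more in medium containing 100 μmol L−1 FeSO4. Medium was replaced with test compound (0.01, 0.1, 1, 10, 25 μg mL−1), with drug-free and DMSO solvent controls, for 48 h at 37 °C. MTT (2 mg mL−1 stock in PBS) was added for 4 h, formazan dissolved in DMSO, and A568 read.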
# [6] = tested on: human benign colon cell lines CCD18CO; test: MTT cytotoxicity of 12a, CCD18CO cells, 48 h; type: cell-based; conditions: CCD-18Co, read-out: IC50 (μM)/48 h CCD18CO
# Outline: as §2
SMILES,IC50 [1],IC50 [2],other results
"C[C@H]1[C@H](N2CCS(=O)(=O)[C@@H](CCCCCCN3CCN(C4=C(Cl)C(=O)OC4O[C@H]4CC5CCC4(C)C5(C)C)CC3)C2)O[C@@H]2O[C@@]3(C)CC[C@H]4[C@H](C)CC[C@@H]1[C@@]24OO3 (stereo partly drawn) [Hybrid 12c, 3-Chloro-4-(4-(6-((S)-1,1-dioxido-4-((3R,5aS,6R,8aS,9R,10R,12R,12aR)-3,6,9-trimethyldecahydro-3H-3,12-epoxy[1,2]dioxepino[4,3-i]isochromen-10-yl)thiomorpholin-2-yl)hexyl)piperazin-1-yl)-5-(((2S)-1,7,7-trimethylbicyclo[2.2.1]heptan-2-yl)oxy)furan-2(5H)-one]",70 ± 30 µM,70 ± 40 µM,–
"CC(C)[C@@H]1CC[C@@H](C)C[C@@H]1O[C@H]1OC(=O)C(Cl)=C1N1CCN(CCCCCC[C@H]2CN([C@@H]3OC4O[C@@]5(C)CC[C@H]6[C@H](C)CC[C@@H]([C@H]3C)[C@@]46OO5)CCS2(=O)=O)CC1 (stereo partly drawn) [Hybrid 12b, (5S)-3-Chloro-4-(4-(6-((2S)-1,1-dioxido-4-((3R,5aS,6R,8aS,9R,10R,12aR)-3,6,9-trimethyldecahydro-3H-3,12-epoxy[1,2]dioxepino[4,3-i]isochromen-10-yl)thiomorpholin-2-yl)hexyl)piperazin-1-yl)-5-(((1S,2S,5R)-2-isopropyl-5-methylcyclohexyl)oxy)furan-2(5H)-one]",360 ± 30 µM,320 ± 30 µM,–
"C[C@H]1[C@@H](O)O[C@@H]2O[C@@]3(C)CC[C@H]4[C@H](C)CC[C@@H]1[C@@]24OO3 [DHA, Dihydroartemisinin, reference compound]",220 ± 40 µM,> 700 µM,–
"CC[C@]1(O)C[C@H]2CN(CCc3c([nH]c4ccccc34)[C@@](C(=O)OC)(c3cc4c(cc3OC)N(C=O)[C@H]3[C@@](O)(C(=O)OC)[C@H](OC(C)=O)[C@]5(CC)C=CCN6CC[C@]43[C@@H]65)C2)C1 [VCR, vincristine, reference compound]",300 ± 20 µM,270 ± 30 µM,–
"CC(C)[C@@H]1CC[C@@H](C)C[C@@H]1O[C@H]1OC(=O)C(Br)=C1N1CCN(CCCCCC[C@H]2CN([C@@H]3OC4O[C@@]5(C)CC[C@H]6[C@H](C)CC[C@@H]([C@H]3C)[C@@]46OO5)CCS2(=O)=O)CC1 (stereo partly drawn) [Hybrid 12e, (5S)-3-Bromo-4-(4-(6-((2S)-1,1-dioxido-4-((3R,5aS,6R,8aS,9R,10R,12aR)-3,6,9-trimethyldecahydro-3H-3,12-epoxy[1,2]dioxepino[4,3-i]isochromen-10-yl)thiomorpholin-2-yl)hexyl)piperazin-1-yl)-5-(((1S,2S,5R)-2-isopropyl-5-methylcyclohexyl)oxy)furan-2(5H)-one]",330 ± 30 µM,210 ± 20 µM,–
"COC1OC(=O)C(Br)=C1N1CCN(CCCCCC[C@H]2CN([C@@H]3OC4O[C@@]5(C)CC[C@H]6[C@H](C)CC[C@@H]([C@H]3C)[C@@]46OO5)CCS2(=O)=O)CC1 (stereo partly drawn) [Hybrid 12d, 3-Bromo-4-(4-(6-((2S)-1,1-dioxido-4-((3R,5aS,6R,8aS,9R,10R,12aR)-3,6,9-trimethyldecahydro-3H-3,12-epoxy[1,2]dioxepino[4,3-i]isochromen-10-yl)thiomorpholin-2-yl)hexyl)piperazin-1-yl)-5-methoxyfuran-2(5H)-one]",370 ± 40 µM,340 ± 20 µM,–
"C[C@H]1[C@H](N2CCS(=O)(=O)[C@@H](CCCCCCN3CCN(C4=C(Br)C(=O)O[C@@H]4O[C@H]4CC5CCC4(C)C5(C)C)CC3)C2)O[C@@H]2O[C@@]3(C)CC[C@H]4[C@H](C)CC[C@@H]1[C@@]24OO3 [Hybrid 12f, (5S)-3-Bromo-4-(4-(6-((S)-1,1-dioxido-4-((3R,5aS,6R,8aS,9R,10R,12R,12aR)-3,6,9-trimethyldecahydro-3H-3,12-epoxy[1,2]dioxepino[4,3-i]isochromen-10-yl)thiomorpholin-2-yl)hexyl)piperazin-1-yl)-5-(((2S)-1,7,7-trimethylbicyclo[2.2.1]heptan-2-yl)oxy)furan-2(5H)-one]",300 ± 30 µM,220 ± 30 µM,–
"COC1OC(=O)C(Cl)=C1N1CCN(CCCCCC[C@H]2CN([C@@H]3OC4O[C@@]5(C)CC[C@H]6[C@H](C)CC[C@@H]([C@H]3C)[C@@]46OO5)CCS2(=O)=O)CC1 (stereo partly drawn) [Hybrid 12a, 3-Chloro-4-(4-(6-((2S)-1,1-dioxido-4-((3R,5aS,6R,8aS,9R,10R,12aR)-3,6,9-trimethyldecahydro-3H-3,12-epoxy[1,2]dioxepino[4,3-i]isochromen-10-yl)thiomorpholin-2-yl)hexyl)piperazin-1-yl)-5-methoxyfuran-2(5H)-one]",700 ± 20 µM,30 ± 40 µM,IC50 [3]: 40 ± 40 µM; IC50 [4]: 100 ± 30 µM; percentage of apoptosis (MHCC97H cell lines; 0.01 μg mL^−1 (lowest concentration)): 7.67%; percentage of apoptosis (MHCC97H cell lines; 25 μg mL^−1 (highest concentration)): 59.76%; IC50 [5]: 20 ± 30 µM; IC50 [6]: 60 ± 40 µM
